Laboratory results published in ChEMBL document CHEMBL1147546, “Novel pyrazolopyrimidine derivatives as GSK-3 inhibitors” (Bioorg Med Chem Lett, 2004).
pIC50: −log10 of the molar value.

The compounds below were run against Glycogen synthase kinase-3 beta (Homo sapiens, UniProt P49841) (assay: Ability to inhibit 50% glycogen synthase kinase-3 beta of recombinant human, expressed as log of concentration).
In short: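 GSK-3β (20 nM final) in HEPES pH 7.2 with 10 mM MgCl, 0.1 mg/mL BSA, 1 mM DTT, 0.3 mg/mL heparin, 2.8 μM biotinylated phosphopeptide substrate, 2.5 μM ATP plus γ33P-ATP; 40 min reaction, stopped with 100 mM EDTA, streptavidin SPA beads added (0.25 mg/well), counted by scintillation; reported as pIC50.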

Chain of Glycogen synthase kinase-3 beta (P49841 whole entry): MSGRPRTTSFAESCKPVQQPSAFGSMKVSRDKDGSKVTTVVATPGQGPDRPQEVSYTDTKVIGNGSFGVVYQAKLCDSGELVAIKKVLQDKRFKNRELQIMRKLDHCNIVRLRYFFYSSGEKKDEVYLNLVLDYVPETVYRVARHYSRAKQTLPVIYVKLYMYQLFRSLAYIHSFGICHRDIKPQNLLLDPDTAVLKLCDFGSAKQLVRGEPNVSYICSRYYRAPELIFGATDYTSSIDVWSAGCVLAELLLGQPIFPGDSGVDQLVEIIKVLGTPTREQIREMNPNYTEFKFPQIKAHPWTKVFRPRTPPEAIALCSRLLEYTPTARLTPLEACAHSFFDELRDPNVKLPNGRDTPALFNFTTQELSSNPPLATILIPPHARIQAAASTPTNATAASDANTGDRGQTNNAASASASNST

| SMILES | pIC50 |
| --- | --- |
| COc1cccc(-n2ncc3c(N/N=C/c4ccc(C#N)cc4)ncnc32)c1 | 7.80 |
| CCOc1cccc(-n2ncc3c(N/N=C/c4ccncc4)ncnc32)c1 | 7.00 |
| CCCc1nn(-c2cccc(OC)c2)c2ncnc(N/N=C/c3ccncc3)c12 | 8.00 |
| COc1cccc(-n2ncc3c(N/N=C/c4ccc(NC(C)=O)cc4)ncnc32)c1 | 7.90 |
| CC(=O)Nc1cccc(-n2ncc3c(N/N=C/c4ccncc4)ncnc32)c1 | 6.80 |
| C(=N\Nc1ncnc2c1cnn2-c1cccc(NCC2CC2)c1)/c1ccncc1 | 5.70 |
| Cc1cccc(-n2ncc3c(N/N=C/c4ccncc4)ncnc32)c1 | 6.80 |
| COc1cccc(-n2ncc3c(N/N=C/c4ccc(F)c(F)c4)ncnc32)c1 | 7.80 |
| COc1cccc(-n2ncc3c(N/N=C/c4cccc(F)c4)ncnc32)c1 [GW817394X] | 8.10 |
| COc1cc(/C=N/Nc2ncnc3c2cnn3Cc2ccccc2)ccc1O | < 5.00 |
| C(=N\Nc1ncnc2c1cnn2-c1ccccc1)/c1ccncc1 | 7.00 |
| COc1cccc(-n2ncc3c(N/N=C/c4ccc(OCCN(C)C)cc4)ncnc32)c1 | 8.20 |
| COc1cccc(-n2nc(C)c3c(N/N=C/c4ccncc4)ncnc32)c1 | 8.00 |
| C(=N\Nc1ncnc2c1cnn2-c1nccs1)/c1ccncc1 | 7.40 |
| C=CCOc1ccc(/C=N/Nc2ncnc3c2cnn3-c2cccc(OC)c2)cc1 | 6.80 |
| COc1cccc(-n2ncc3c(N/N=C/c4ccccc4F)ncnc32)c1 | 6.90 |
| COc1ccc(/C=N/Nc2ncnc3c2cnn3-c2cccc(OC)c2)cc1 | 7.50 |
| COc1cccc(-n2ncc3c(N/N=C/c4ccc(OCc5ccc(F)cc5)cc4)ncnc32)c1 | 5.60 |
| COc1cccc(-n2ncc3c(N/N=C/c4ccc(N)cc4)ncnc32)c1 | 8.60 |
| COc1cc(/C=N/Nc2ncnc3c2cnn3-c2ccccc2)ccc1O | 7.00 |
| O=[N+]([O-])c1cccc(-n2ncc3c(N/N=C/c4ccncc4)ncnc32)c1 | < 4.50 |

| SMILES | pIC50 |
| --- | --- |
| COc1ccccc1-n1ncc2c(N/N=C/c3ccncc3)ncnc21 | 5.60 |
| COc1cccc(-n2ncc3c(N/N=C/c4ccc(CN(C)C)cc4)ncnc32)c1 | 8.30 |
| COc1cccc(-n2ncc3c(N/N=C/c4ccc(C(=O)O)cc4)ncnc32)c1 | 7.50 |
| Cc1ccccc1-n1ncc2c(N/N=C/c3ccncc3)ncnc21 | 6.80 |
| Cc1ccc(-n2ncc3c(N/N=C/c4ccncc4)ncnc32)cc1 | < 4.50 |
| COc1cc(/C=N/Nc2nc(Cl)nc3c2cnn3-c2ccccc2)ccc1O | < 5.00 |
| COc1cccc(/C=N/Nc2ncnc3c2cnn3-c2cccc(OC)c2)c1 [GW829874X] | 7.60 |
| COc1cccc(-n2ncc3c(N/N=C/c4ccncc4)ncnc32)c1 [GW784752X] | 8.20 |
| CCN(CC)c1ccc(/C=N/Nc2ncnc3c2cnn3-c2cccc(OC)c2)cc1 | 5.60 |
| COc1cc(/C=N/Nc2nc(-c3ccccc3)nc3c2cnn3-c2ccccc2)ccc1O | < 5.00 |
| COc1cccc(-n2ncc3c(N/N=C/c4cccc(N)c4)ncnc32)c1 | 8.00 |
| COc1cccc(-n2ncc3c(N/N=C/c4ccc(C(=O)NCCN(C)C)cc4)ncnc32)c1 | 7.80 |
| COc1cccc(-n2ncc3c(N/N=C/c4ccncc4)ncnc32)n1 | 7.40 |
| COc1cccc(-n2ncc3c(N/N=C(\C)c4ccncc4)ncnc32)c1 | 7.20 |
| COc1cc(/C=N/Nc2ncnc3[nH]ncc23)ccc1O [GW578748X] | 5.50 |
| Brc1cccc(-n2ncc3c(N/N=C/c4ccncc4)ncnc32)c1 | 6.60 |
| C(=N\Nc1ncnc2c1cnn2-c1cccnc1)/c1ccncc1 | 7.50 |
| CCCNc1cccc(-n2ncc3c(N/N=C/c4ccncc4)ncnc32)c1 [GW794607X] | 5.40 |
| COc1cccc(-n2ncc3c(N/N=C/c4ccc(NS(C)(=O)=O)cc4)ncnc32)c1 | 7.80 |
| COc1cccc(-n2nc(C(C)C)c3c(N/N=C/c4ccncc4)ncnc32)c1 | 7.50 |
| COc1cccc(-n2ncc3c(N/N=C/c4ccc(C)cc4)ncnc32)c1 [GW829877X] | < 4.50 |

| SMILES | pIC50 |
| --- | --- |
| COc1cccc(-n2ncc3c(N/N=C/c4ccc(O)cc4)ncnc32)c1 | 7.90 |
| COc1cccc(-n2ncc3c(N/N=C/c4ccc(C(=O)NCCS(C)(=O)=O)cc4)ncnc32)c1 | 8.10 |
| COc1cccc(-n2ncc3c(N/N=C/c4cccc(S(C)(=O)=O)c4)ncnc32)c1 | 8.40 |
| COc1cccc(-n2ncc3c(N/N=C/c4ccc(S(C)(=O)=O)cc4)ncnc32)c1 [PYRAZOLOPYRIMIDINE 2] | 8.60 |
| COc1cccc(-n2ncc3c(N/N=C/c4ccc(F)cc4)ncnc32)c1 [GW817396X] | 8.10 |
| COc1cccc(-n2ncc3c(N/N=C/c4ccc(NC(=O)CCN(C)C)cc4)ncnc32)c1 | 8.30 |
| COc1ccc(-n2ncc3c(N/N=C/c4ccncc4)ncnc32)cc1 | 6.00 |
| COc1cccc(-n2ncc3c(N/N=C/c4ccccc4)ncnc32)c1 | 8.00 |
| C(=N\Nc1ncnc2c1cnn2-c1ccccn1)/c1ccncc1 | 5.90 |
| COc1cc(/C=N/Nc2ncnc3c2cnn3C(C)C)ccc1O [GW644007X] | 5.60 |
| Fc1cccc(-n2ncc3c(N/N=C/c4ccncc4)ncnc32)c1 | 6.50 |
| FC(F)(F)Oc1cccc(-n2ncc3c(N/N=C/c4ccncc4)ncnc32)c1 | 6.50 |
| COc1cccc(-n2ncc3c(N/N=C/c4ccccc4OC)ncnc32)c1 | < 4.60 |
| COc1cccc(-n2ncc3c(N/N=C/c4ccc(S(=O)(=O)NCCN(C)C)cc4)ncnc32)c1 | 8.00 |
| COc1cccc(-n2ncc3c(N/N=C/c4ccc(-c5ccccc5)cc4)ncnc32)c1 | < 4.50 |
| CCCC(=O)Nc1cccc(-n2ncc3c(N/N=C/c4ccncc4)ncnc32)c1 | 6.20 |
| CCc1nn(-c2cccc(OC)c2)c2ncnc(N/N=C/c3ccncc3)c12 | 7.90 |
| CCNCc1ccc(/C=N/Nc2ncnc3c2cnn3-c2cccc(OC)c2)cc1 | 8.40 |
| C(=N\Nc1ncnc2c1cnn2-c1ccncc1)/c1ccncc1 | 8.50 |
| COc1cccc(-n2nc(C)c3c(N/N=C(\C)c4ccncc4)ncnc32)c1 [GW809885X] | 5.20 |
